# An excerpt weighted towards active compounds, which were near 6.6% of everything screened.
# HEK293 NFkB inh = inhibitors of the PMA/ionomycin-induced NF-kB reporter in HEK293 cells; actives 0.21% (n = 62,000); inhibition, % at 3 µM; AID 465; HEK-293 NF-kB luciferase reporter, luminescence;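 active = inhibition above the mean of all tested compounds plus 3 SD, cut at about 40% in these data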;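 also: 0% = stimulated DMSO wells and 100% = 10 µM reference inhibitor 5653914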
#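 Material: HEK-293 cells with stable firefly luciferase reporter driven by four HIV NF-kB elements / Also added: PMA plus ionomycin mix as NF-kB-activating stimulus / Compound dosing: 3 µM once, 0.30% DMSO / Times: 1 h pretreatment, 16 h stimulation, 37 °C / Signal: luminescence / Evaluation: per-plate % inhibition versus controls / Benchmarks: DMSO and 10 µM reference inhibitor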
# M1 ag = M1 muscarinic receptor agonism; actives 3% (n = 64,000); CHO-M1 cells, Fluo-4 calcium fluorescence, agonist mode; active compounds read high; B-score at 10 µM;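 active = fluorescence rise, raw or as B-score row- and column-corrected plate score, outside the 99.7% band of its plate's samples, either direction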
# BAP1 inh = inhibitors of human BAP1 deubiquitinase | recombinant BAP1, Ub-AMC hydrolysis fluorescence kinetic; active compounds read low | calls only at 20 µM | actives 0.48% (n = 72,000) | AID 436;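 active = activity remaining at or below 50% of control, provided the compound also passes the data quality filters; inactive = the rest, including low values that fail the filters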;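 also: 100% = DMSO wells rate and 0% = substrate alone blank rate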
# Her2 expr inh = lowers expression of human Her2 kinase; HER2 level % of control, % at 10 µM; SKBR-3 HER2 protein level, AlphaScreen, 18-24 h; active compounds read low; actives 0.69% (n = 65,000); P04626;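 active = HER2 level under 5% of the carrier-only control; inconclusive = no clear call, values can overlap the other calls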;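 also: 100% = DMSO carrier and 0% = 500 nM PU-H71 HSP90 inhibitor; lower value means stronger loss of Her2 protein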
# JNK3 blocker = blocks human JNK3 kinase activity; purified JNK3 kinase activity, HTS; inhibition, % at 8 µM; actives 0.61% (n = 60,000); in the data active = inhibition above about 17%;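 also: 0% = DMSO and 100% = reference inhibitor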
# Target sequence (P53779 whole entry, looked up): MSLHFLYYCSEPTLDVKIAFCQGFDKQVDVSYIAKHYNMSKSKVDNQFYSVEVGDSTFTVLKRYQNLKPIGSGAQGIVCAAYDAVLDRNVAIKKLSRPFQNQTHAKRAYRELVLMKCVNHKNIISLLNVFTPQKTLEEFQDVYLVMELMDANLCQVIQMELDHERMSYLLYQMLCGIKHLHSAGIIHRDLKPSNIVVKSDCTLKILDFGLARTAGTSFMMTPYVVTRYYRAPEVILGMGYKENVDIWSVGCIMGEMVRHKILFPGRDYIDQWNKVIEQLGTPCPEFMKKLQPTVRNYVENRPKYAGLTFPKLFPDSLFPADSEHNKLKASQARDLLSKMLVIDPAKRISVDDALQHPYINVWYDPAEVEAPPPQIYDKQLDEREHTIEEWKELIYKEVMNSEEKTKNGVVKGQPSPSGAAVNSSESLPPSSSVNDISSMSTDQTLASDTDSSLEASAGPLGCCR
# M1 antag = blocks the rat M1 muscarinic receptor response to acetylcholine | P08482 | CHO-M1 cells, Fluo-4 calcium, ACh EC80 antagonist mode; active compounds read low | B-score at 10 µM | actives 3.4% (n = 64,000);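 active = calcium fluorescence response, raw or row-and-column corrected B-score, differing from the plate sample mean either way at a set confidence level, mostly lower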
# M1 agonist conf = confirmation of rat M1 muscarinic receptor agonists | CHO-M1 cells, Fluo-4 calcium fluorescence, agonist mode; actives lie on both sides | shares compounds with M1 ag | fluorescence change (max-min) at 10 µM | actives 19% (n = 1,700) | AID 1488;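 active = fluorescence change differs from the solvent-only DMSO control mean at a set confidence level in both duplicate runs; inconclusive = differs from solvent-only control mean in just one of two runs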;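 also: an EC20 dose of acetylcholine follows compound addition during the same imaging run; raw fluorescence intensity difference in instrument units with no normalization to controls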
# M4 agonist ctr = counter-screen for M1 agonists: activity at rat M4 receptor; fluorescence change (max-min) at 10 µM; actives 9% (n = 1,700); AID 1741; shares compounds with M1 ag; CHO M4/Gqi5 cells, Fluo-4 calcium fluorescence, agonist mode; actives lie on both sides;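 active = fluorescence change differing from the plate's solvent-only control wells at 99.7% confidence in both duplicates, whether higher or lower; inconclusive = differs from solvent controls in only one of two duplicates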
# Starred values were filed as active, the others as inactive; i = inactive; ? = inconclusive; . = no result shown.
SMILES,HEK293 NFkB inh,M1 ag,BAP1 inh,Her2 expr inh,JNK3 blocker,M1 antag,M1 agonist conf,M4 agonist ctr
Cc1ccc2cccc(NC(=O)C(F)(F)F)c2n1,4.1,0.234,i,67.1,-5.2,0.171,.,.
CC(=O)OC1=C(C#N)Cn2ccc3cccc1c32,13.3,8.98*,.,116.1,-5.0,0.579,39.3,21.3
Cc1ccccc1OCCNS(=O)(=O)c1ccc2oc3ccccc3c2c1,.,.,i,.,.,.,.,.
O=C(c1cnc(N2CCN(c3ncccn3)CC2)c2ccccc12)N1CCN(c2ncccn2)CC1,13.5,11.2*,i,106.8,8.1,-1.25,-13.7,-27.7
c1ccc(Nc2nc(N3CCCCC3)nc(N3CCNCC3)n2)cc1,7.0,10.7*,i,106.1,6.3,0.0394,-10.2,-22.9
CCOC(=O)c1cccc(NC(=O)COc2ccc(Cl)cc2)c1,.,.,i,.,.,.,.,.
Cc1cc(OCC(=O)Nc2c(C(C)C)cccc2C(C)C)ccc1Cl,.,.,i,.,.,.,.,.
Cc1ccccc1NC(=O)CCN1CCCCCC1,0.4,-0.562,i,130.3,1.6,1.13,.,.
Cc1nc2sccn2c1-c1csc(NCc2ccccc2)n1,28.9,8.32*,i,78.7,-9.2,-1.6,-10.3,?
O=c1c2ccccc2c(/C=N/n2cnnc2)c(O)n1-c1ccccc1,7.1,9*,i,75.8,2.2,-0.0215,149*,123*
O=C(Nc1ccccc1)NC1(C(=O)NCCCN2CCOCC2)CCCCC1,-12.4,4.01*,i,94.7,-2.0,1.11,?,-58.1
CC(C)c1nnc(N2C(=O)c3oc4ccccc4c(=O)c3C2c2ccco2)s1 (configuration not stated),17.0,-0.209,i,76.3,-4.9,-0.526,.,.
CCOc1ccc(NC(=O)c2c(NC(=O)c3ccc(Br)cc3)sc3c2CCC3)cc1,.,.,i,.,.,.,.,.
COc1cccc(C(=O)Nc2ncc3c(n2)CC(C)CC3=O)c1 (configuration not stated),-5.8,-0.114,i,95.1,-5.7,-0.000531,.,.
CCOc1ccc(NS(=O)(=O)CC(C)C)cc1,.,.,i,.,.,.,.,.
O=C(c1cn(-c2ccccc2)nc1-c1ccccc1)N1CCOCC1,17.5,-0.0112,i,89.9,1.3,0.128,.,.
CCn1cnc2sc(C(=O)N(Cc3ccc(N(C)C)cc3)Cc3ccco3)c(C)c2c1=O,12.6,11.6*,i,54.0,-5.0,0.0853,-22.4,?
CCOC(=O)c1c(NC(=O)c2ccc(Cl)cc2NS(=O)(=O)c2ccccc2)sc2c1CCCC2,.,.,i,.,.,.,.,.
CCN(CC(=O)NC(=O)NCc1ccco1)Cc1nc2ccccc2c(=O)[nH]1,12.1,0.0129,i,99.0,1.7,0.0673,.,.
COc1ccc(C2C=C(c3ccccc3)Nc3ncnn32)cc1 (configuration not stated),10.6,9.71*,.,96.2,7.2,-0.485,85.6*,69.9
O=C(O)c1nnc(Nc2ccccc2)c2ccccc12,.,.,i,.,.,.,.,.
CCOc1ccccc1NC(=O)C1=C(C)NC(=S)NC1c1c(OC)ccc2ccccc12 (configuration not stated),.,.,i,.,.,.,.,.
N#Cc1sc2nc(-c3ccccc3)cc(-c3ccco3)c2c1N,-5.6,15.3*,i,87.0,7.6,0.784,23.5,-11.2
CSc1nc2ccc3nc(NC(=O)CN4C(=O)c5ccccc5C4=O)sc3c2s1,.,.,i,.,.,.,.,.
COc1ccccc1NC(=O)N1CCN(c2cccc(C(F)(F)F)c2)CC1,10.0,-0.973,i,91.6,4.4,-0.425,.,.
SMILES,HEK293 NFkB inh,M1 ag,BAP1 inh,Her2 expr inh,JNK3 blocker,M1 antag,M1 agonist conf,M4 agonist ctr
O=S(=O)(c1cccc(S(=O)(=O)N2CCC(Cc3ccccc3)CC2)c1)N1CCOCC1,14.3,0.701,.,61.8,.,-0.491,.,.
CC(=O)[C@H]1[C@@H]2C(=O)N(c3cccc(Cl)c3)C(=O)[C@@H]2[C@H]2c3ccccc3C=CN21,.,6.45*,.,77.2,6.4,-0.597,97.8*,?
COCCNC(=O)C(OC(=O)CC1Sc2ccccc2NC1=O)c1ccncc1 (configuration not stated),14.5,-0.795,i,121.2,.,-0.00522,.,.
COc1cccc(OC)c1OCCCCCc1c(C)n[nH]c1C,-1.1,3.03*,i,108.8,2.2,-0.0873,-16.6,-44
CS(=O)(=O)N1CCC(C(=O)Nc2ccc(Oc3ccccc3)cc2)CC1,6.5,3.2*,i,60.9,7.4,-0.531,?,-70.3
Cc1c(Cc2ccccc2)sc(N)c1C(N)=O,5.5,8.76*,i,78.6,-4.1,-0.0736,0.133,-25.6
Cc1ccc(NS(=O)(=O)c2cccs2)cc1,.,.,i,.,.,.,.,.
CCOC(=O)c1ccc(N2C(=O)CC(SCC(N)C(=O)OCC)C2=O)cc1 (configuration not stated),26.3,0.287,.,.,.,0.246,.,.
Cc1ccccc1Nc1cc2ccccc2c(=O)[nH]1,-6.5,16.9*,i,15.2,-0.8,1.57,64*,43.6
Cc1ccc2nc(-c3ccccc3)cc(C(=O)Nc3cccc([N+](=O)[O-])c3)c2c1,.,.,i,.,.,.,.,.
CCOC(=O)c1c(NC(=O)c2ccccc2F)sc(C(=O)Nc2cccc(Cl)c2)c1C,.,.,i,.,.,.,.,.
O=C(CN1CCN(C2CCCCC2)CC1)NCCC1=CCCCC1,7.2,12.7*,i,93.1,3.4,-0.367,94*,-45.9
CC1CN(c2nc3ccccc3nc2C(C#N)C(=O)OC2CCCCC2)CC(C)O1 (configuration not stated),14.3,38.3*,i,72.5,-0.5,-0.113,?,-35.3
CN(C(=O)c1cnc(N2CCN(c3ncccn3)CC2)c2ccccc12)c1ccc(Cl)cc1,5.0,5.32*,i,88.9,4.0,-0.759,-16.1,?
CCOn1c(=O)c(-c2ccc(OC)cc2)[n+]([O-])c2ccccc21,-3.7,5.19*,i,47.2,-4.6,-0.891,?,-92
COc1ccc(-c2csc(N(CCCN(C)C)C(=O)c3cccs3)n2)cc1,0.8,27*,i,91.1,11.1,-9.51*,10.9,-36.6
Cc1ccc(S(=O)(=O)NCCCN2CCOCC2)cc1C,9.1,-1.09,i,143.0,-1.3,-0.383,.,.

# From PubChem
